# In ChEMBL document CHEMBL4819122, “Novel 4-(piperazin-1-yl)quinolin-2(1H)-one bearing thiazoles with antiproliferative activity through VEGFR-2-TK inhibition” (Bioorg Med Chem, 2021):
# Experiments:
# CCRF-CEM = test: Cytotoxicity against human CCRF-CEM assessed as growth inhibition at 10 uM by NCI protocol relative to control; format: functional; conditions: read-out: GI
# Outline: (§1)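 Run by NCI as a single-dose screen at 10 μM across the sixty-cell-line panel, which covers nine human tumour tissue types. The read-out is percent growth inhibition of treated cells relative to untreated cells.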
# HCT-116 = test: Cytotoxicity against human HCT-116 assessed as growth inhibition at 10 uM by NCI protocol relative to control; format: functional; conditions: read-out: GI; outline: as §1
# COLO 205 = test: Cytotoxicity against human COLO 205 assessed as growth inhibition at 10 uM by NCI protocol relative to control; format: functional; conditions: read-out: GI; outline: as §1
# HCT-15 = test: Cytotoxicity against human HCT-15 assessed as growth inhibition at 10 uM by NCI protocol relative to control; format: functional; conditions: read-out: GI; outline: as §1
# T47D [1] = test: Cytotoxicity against human T47D cells assessed as reduction in cell viability after 3 hrs by MTT assay
# T47D [2] = test: Cytotoxicity against human T-47D assessed as growth inhibition at 10 uM by NCI protocol relative to control; format: functional; conditions: read-out: GI
# Outline: (§2)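 Run by the NCI under its standard protocol: one dose of 10 μM against a sixty-line panel from nine human tumour tissues. Result given as percent growth inhibition of treated cells relative to untreated cells.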
# TK-10 = test: Cytotoxicity against human TK-10 assessed as growth inhibition at 10 uM by NCI protocol relative to control; format: functional; conditions: read-out: GI; outline: as §2
# DU-145 = test: Cytotoxicity against human DU-145 assessed as growth inhibition at 10 uM by NCI protocol relative to control; format: functional; conditions: read-out: GI; outline: as §1
# SR = test: Cytotoxicity against human SR assessed as growth inhibition at 10 uM by NCI protocol relative to control; format: functional; conditions: read-out: GI; outline: as §2
# HL-60 = test: Cytotoxicity against human HL60 assessed as growth inhibition at 10 uM by NCI protocol relative to control; format: functional; conditions: read-out: GI; outline: as §1
# NCI-H522 = test: Cytotoxicity against human NCI-H522 assessed as growth inhibition at 10 uM by NCI protocol relative to control; format: functional; conditions: read-out: GI; outline: as §1
# M14 = test: Cytotoxicity against human M14 assessed as growth inhibition at 10 uM by NCI protocol relative to control; format: functional; conditions: read-out: GI; outline: as §1
# NCI-H322M = test: Cytotoxicity against human NCI-H322M assessed as growth inhibition at 10 uM by NCI protocol relative to control; format: functional; conditions: read-out: GI; outline: as §1
# BT-549 = test: Cytotoxicity against human BT-549 assessed as growth inhibition at 10 uM by NCI protocol relative to control; format: functional; conditions: read-out: GI; outline: as §1
# NCI-H226 = test: Cytotoxicity against human NCI-H226 assessed as growth inhibition at 10 uM by NCI protocol relative to control; format: functional; conditions: read-out: GI; outline: as §1
# UO-31 = test: Cytotoxicity against human UO31 assessed as growth inhibition at 10 uM by NCI protocol relative to control; format: functional; conditions: read-out: GI; outline: as §2
# HOP-62 = test: Cytotoxicity against human HOP-62 assessed as growth inhibition at 10 uM by NCI protocol relative to control; format: functional; conditions: read-out: GI; outline: as §1
# T47D [3] = test: Induction of cell cycle arrest in human T47D cells assessed as increase in accumulation at S phase after 24 hrs by propidium iodide/Annexin V staining based FACScan flow cytometry(reference value: 34.62%); format: functional
# T47D [4] = test: Induction of apoptosis in human T47D cells assessed as early apoptotic cells after 24 hrs by Annexin V-FITC/propidium iodide staining based flow cytometric analysis (reference value: 0.66 %); format: functional
# T47D [5] = test: Induction of apoptosis in human T47D cells assessed as total apoptotic cells after 24 hrs by Annexin V-FITC/propidium iodide staining based flow cytometric analysis (reference value: 2.61 %); format: functional
# T47D [6] = test: Induction of apoptosis in human T47D cells assessed as late apoptotic cells after 24 hrs by Annexin V-FITC/propidium iodide staining based flow cytometric analysis (reference value: 0.21 %); format: functional
# T47D [7] = test: Induction of cell cycle arrest in human T47D cells assessed as increase in accumulation at G2/M phase after 24 hrs by propidium iodide/Annexin V staining based FACScan flow cytometry(reference value: 12.79%); format: functional
# T47D [8] = test: Induction of cell cycle arrest in human T47D cells assessed as increase in accumulation at pre G1 phase after 24 hrs by propidium iodide/Annexin V staining based FACScan flow cytometry(reference value: 2.61%); format: functional
# T47D [9] = test: Induction of cell cycle arrest in human T47D cells assessed as increase in accumulation at G0/G1 phase after 24 hrs by propidium iodide/Annexin V staining based FACScan flow cytometry(reference value: 52.59%); format: functional
# MCF10 = test: Cytotoxicity against human MCF10 cells assessed as reduction in cell viability after 3 hrs by MTT assay; conditions: MCF10, 3 h
# T47D [10] = test: Induction of apoptosis in human T47D cells assessed as necrotic cells after 24 hrs by Annexin V-FITC/propidium iodide staining based flow cytometric analysis (reference value: 1.74%); format: functional
Compound,inhibition of growth at 10 µM (CCRF-CEM),inhibition of growth at 10 µM (HCT-116),inhibition of growth at 10 µM (COLO 205),inhibition of growth at 10 µM (HCT-15),IC50 (T47D [1]),inhibition of growth at 10 µM (T47D [2]),inhibition of growth at 10 µM (TK-10),inhibition of growth at 10 µM (DU-145),inhibition of growth at 10 µM (SR),inhibition of growth at 10 µM (HL-60),inhibition of growth at 10 µM (NCI-H522),inhibition of growth at 10 µM (M14),inhibition of growth at 10 µM (NCI-H322M),inhibition of growth at 10 µM (BT-549),inhibition of growth at 10 µM (NCI-H226),inhibition of growth at 10 µM (UO-31),inhibition of growth at 10 µM (HOP-62),further results
O=C(CN1CCN(c2cc(=O)[nH]c3ccc(F)cc23)CC1)Nc1nc(-c2ccc(Cl)cc2)cs1,33.3%,48%,14.5%,34.9%,2.73 µM,73.2%,34.3%,41.1%,29.1%,38.3%,25.9%,30.6%,21.3%,27.5%,12.6%,38%,–,–
Cc1ccc(-c2csc(NC(=O)CN3CCN(c4cc(=O)[nH]c5ccc(F)cc45)CC3)n2)cc1,47%,45.2%,10.7%,37.1%,8.41 µM,74.3%,46.3%,47.4%,47.5%,40.6%,22.3%,27.5%,18.9%,21.5%,11.7%,35.4%,–,–
O=C(CN1CCN(c2cc(=O)n(-c3ccccc3)c3ccccc23)CC1)Nc1nc(-c2ccccc2)cs1,60.4%,46.6%,39.9%,74.8%,10.3 µM,83.4%,–,27.3%,48.7%,62.9%,33.5%,26.6%,10.6%,33%,51.8%,58.4%,33.5%,–
O=C(CN1CCN(c2cc(=O)n(-c3ccccc3)c3ccccc23)CC1)Nc1nc(-c2ccc(Cl)cc2)cs1,49.3%,64.2%,42.7%,60.3%,30.2 µM,75.7%,37.6%,38.4%,43.2%,73.8%,43.7%,50.2%,10.9%,53.5%,52.6%,70.5%,34.2%,Activity (T47D [3]): 49.36%; Activity (T47D [4]): 4.06%; Activity (T47D [5]): 25.12%; Activity (T47D [6]): 11.21%; Activity (T47D [7]): 4.95%; Activity (T47D [8]): 25.12%; Activity (T47D [9]): 45.69%; IC50 (MCF10): 64.6 µM; Activity (T47D [10]): 9.85%
